Experimental data published in ChEMBL document CHEMBL3046951, “Volatile constituents from the leaves of Callicarpa japonica Thunb. and their antibacterial activities” (2004).

How the values were obtained:
[1] = test system: Salmonella typhimurium; assay: Antimicrobial activity against Salmonella enterica subsp. enterica serovar Typhimurium ATCC 14028 assessed as growth inhibition rate at 16.8 mg/l after 72 hr by spectrophotometry; type: functional; conditions: ATCC 14028, 72 h, read-out: GI
Summary of the method: (§1)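 Salmonella Typhimurium ATCC 14028 grown in nutrient broth at 30 °C, precultured 24 h, then subcultured 1:100 for 18 h before testing. Single volatile compounds (>95% pure) were added. OD was read every 24 h over 72 h in a Bioscreen C, with 10% Tween 80 as the comparison control.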

[2] = test system: Listeria monocytogenes; assay: Antimicrobial activity against Listeria monocytogenes ATCC 19111 assessed as growth inhibition rate at 16.8 mg/l after 72 hr by spectrophotometry; type: functional; conditions: ATCC 19111, 72 h, read-out: GI
Summary of the method: (§2)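 L. monocytogenes was grown at 30 °C in tryptic soy broth, subcultured for 18 h, and exposed to pure volatile compounds (>95% purity). Growth was followed by Bioscreen C optical density every 24 h for 72 h against a 10% Tween 80 control.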

[3] = test system: Vibrio parahaemolyticus; assay: Antimicrobial activity against Vibrio parahaemolyticus ATCC 33844 assessed as growth inhibition rate at 16.8 mg/l after 72 hr by spectrophotometry; type: functional; conditions: ATCC 33844, 72 h, read-out: GI
[4] = test system: Escherichia coli; assay: Antimicrobial activity against Escherichia coli O157:H7 ATCC 43894 assessed as growth inhibition rate at 16.8 mg/l after 72 hr by spectrophotometry; type: functional; conditions: O157:H7 ATCC 43894, 72 h, read-out: GI
[5] = test system: Bacillus cereus; assay: Antimicrobial activity against Bacillus cereus ATCC 11778 assessed as growth inhibition rate at 16.8 mg/l after 72 hr by spectrophotometry; type: functional; conditions: ATCC 11778, 72 h, read-out: GI
Summary of the method: (§3)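 Pure volatile compounds (purity >95%; one at 90%) were tested against B. cereus ATCC 11778. The strain was grown at 30 °C in nutrient broth for 24 h, then subcultured for 18 h. Optical density was read in a Bioscreen C every 24 h for 72 h, with 10% Tween 80 as the control.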

[6] = test system: Staphylococcus aureus; assay: Antimicrobial activity against Staphylococcus aureus ATCC 25923 assessed as growth inhibition rate at 16.8 mg/l after 72 hr by spectrophotometry; type: functional; conditions: ATCC 25923, 72 h, read-out: GI
[7] = test system: Staphylococcus aureus; assay: Antimicrobial activity against Staphylococcus aureus ATCC 25923 assessed as growth inhibition rate at 2.36 mg/l after 72 hr by spectrophotometry; type: functional; conditions: ATCC 25923, 72 h, read-out: GI
[8] = test system: Listeria monocytogenes; assay: Antimicrobial activity against Listeria monocytogenes ATCC 19111 assessed as growth inhibition rate at 2.36 mg/l after 72 hr by spectrophotometry; type: functional; conditions: ATCC 19111, 72 h, read-out: GI; summary of the method: as §2
[9] = test system: Escherichia coli; assay: Antimicrobial activity against Escherichia coli O157:H7 ATCC 43894 assessed as growth inhibition rate at 2.36 mg/l after 72 hr by spectrophotometry; type: functional; conditions: O157:H7 ATCC 43894, 72 h, read-out: GI
[10] = test system: Vibrio parahaemolyticus; assay: Antimicrobial activity against Vibrio parahaemolyticus ATCC 33844 assessed as growth inhibition rate at 2.36 mg/l after 72 hr by spectrophotometry; type: functional; conditions: ATCC 33844, 72 h, read-out: GI
[11] = test system: Salmonella typhimurium; assay: Antimicrobial activity against Salmonella enterica subsp. enterica serovar Typhimurium ATCC 14028 assessed as growth inhibition rate at 2.36 mg/l after 72 hr by spectrophotometry; type: functional; conditions: ATCC 14028, 72 h, read-out: GI; summary of the method: as §1
[12] = test system: Bacillus cereus; assay: Antimicrobial activity against Bacillus cereus ATCC 11778 assessed as growth inhibition rate at 2.36 mg/l after 72 hr by spectrophotometry; type: functional; conditions: ATCC 11778, 72 h, read-out: GI; summary of the method: as §3
[13] = test system: Escherichia coli; assay: Antimicrobial activity against Escherichia coli O157:H7 ATCC 43894 assessed as growth inhibition rate at 1.84 mg/l after 72 hr by spectrophotometry; type: functional; conditions: O157:H7 ATCC 43894, 72 h, read-out: GI
[14] = test system: Bacillus cereus; assay: Antimicrobial activity against Bacillus cereus ATCC 11778 assessed as growth inhibition rate at 1.84 mg/l after 72 hr by spectrophotometry; type: functional; conditions: ATCC 11778, 72 h, read-out: GI; summary of the method: as §3
[15] = test system: Staphylococcus aureus; assay: Antimicrobial activity against Staphylococcus aureus ATCC 25923 assessed as growth inhibition rate at 1.84 mg/l after 72 hr by spectrophotometry; type: functional; conditions: ATCC 25923, 72 h, read-out: GI
[16] = test system: Vibrio parahaemolyticus; assay: Antimicrobial activity against Vibrio parahaemolyticus ATCC 33844 assessed as growth inhibition rate at 1.84 mg/l after 72 hr by spectrophotometry; type: functional; conditions: ATCC 33844, 72 h, read-out: GI
[17] = test system: Salmonella typhimurium; assay: Antimicrobial activity against Salmonella enterica subsp. enterica serovar Typhimurium ATCC 14028 assessed as growth inhibition rate at 1.84 mg/l after 72 hr by spectrophotometry; type: functional; conditions: ATCC 14028, 72 h, read-out: GI; summary of the method: as §1
[18] = test system: Listeria monocytogenes; assay: Antimicrobial activity against Listeria monocytogenes ATCC 19111 assessed as growth inhibition rate at 1.84 mg/l after 72 hr by spectrophotometry; type: functional; conditions: ATCC 19111, 72 h, read-out: GI; summary of the method: as §2
[19] = test system: Vibrio parahaemolyticus; assay: microbe, parasite or virus in culture; conditions: ATCC 33844, 72 h, read-out: GI
[20] = test system: Staphylococcus aureus; assay: microbe, parasite or virus in culture; conditions: ATCC 25923, 72 h, read-out: GI
[21] = test system: Listeria monocytogenes; assay: microbe, parasite or virus in culture; conditions: ATCC 19111, 72 h, read-out: GI
[22] = test system: Bacillus cereus; assay: microbe, parasite or virus in culture; conditions: ATCC 11778, 72 h, read-out: GI
[23] = test system: Escherichia coli; assay: microbe, parasite or virus in culture; conditions: O157:H7 ATCC 43894, 72 h, read-out: GI
[24] = test system: Salmonella typhimurium; assay: microbe, parasite or virus in culture; conditions: Salmonella enterica, ATCC 14028, 72 h, read-out: GI
[25] = test system: Listeria monocytogenes; assay: Antimicrobial activity against Listeria monocytogenes ATCC 19111 assessed as growth inhibition rate at 1.96 mg/l after 72 hr by spectrophotometry; type: functional; conditions: ATCC 19111, 72 h, read-out: GI
Summary of the method: (§4)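 Authentic volatiles (>95% purity; 2,4-heptadienal 90%) tested against 18 h subcultures. Growth media: E. coli O157:H7 and S. aureus in tryptic soy broth at 37 °C; L. monocytogenes in tryptic soy broth at 30 °C; V. parahaemolyticus in tryptic soy broth + 3% NaCl at 37 °C; S. typhimurium in nutrient broth at 30 °C. Bioscreen C OD every 24 h for 72 h versus 10% Tween 80 control.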

[26] = test system: Escherichia coli; assay: Antimicrobial activity against Escherichia coli O157:H7 ATCC 43894 assessed as growth inhibition rate at 1.96 mg/l after 72 hr by spectrophotometry; type: functional; conditions: O157:H7 ATCC 43894, 72 h, read-out: GI
[27] = test system: Vibrio parahaemolyticus; assay: Antimicrobial activity against Vibrio parahaemolyticus ATCC 33844 assessed as growth inhibition rate at 1.96 mg/l after 72 hr by spectrophotometry; type: functional; conditions: ATCC 33844, 72 h, read-out: GI; summary of the method: as §4
[28] = test system: Staphylococcus aureus; assay: Antimicrobial activity against Staphylococcus aureus ATCC 25923 assessed as growth inhibition rate at 1.96 mg/l after 72 hr by spectrophotometry; type: functional; conditions: ATCC 25923, 72 h, read-out: GI; summary of the method: as §4
[29] = test system: Bacillus cereus; assay: Antimicrobial activity against Bacillus cereus ATCC 11778 assessed as growth inhibition rate at 1.96 mg/l after 72 hr by spectrophotometry; type: functional; conditions: ATCC 11778, 72 h, read-out: GI
Summary of the method: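 Pure volatile compounds (>95% purity; 2,4-heptadienal 90%) identified in the leaf extract were tested against B. cereus ATCC 11778 in nutrient broth at 30 °C. The inoculum was grown 24 h, then subcultured (0.1 mL into 9.9 mL) for 18 h. Optical density was read in a Bioscreen C every 24 h for 72 h against a 10% Tween 80 control.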

CCCCCC=O [HEXANAL]
inhibition of growth at 16.8 µg/mL [1]: 39.1%
inhibition of growth at 16.8 µg/mL [2]: 14.4%
inhibition of growth at 16.8 µg/mL [3]: 57.8%
inhibition of growth at 16.8 µg/mL [4]: 41.5%
inhibition of growth at 16.8 µg/mL [5]: 19.3%
inhibition of growth at 16.8 µg/mL [6]: 11.3%

CCCCC=O [PENTANAL]
inhibition of growth at 2.36 µg/mL [7]: 6.3%
inhibition of growth at 2.36 µg/mL [8]: 0%
inhibition of growth at 2.36 µg/mL [9]: 0%
inhibition of growth at 2.36 µg/mL [10]: 0%
inhibition of growth at 2.36 µg/mL [11]: 4.2%
inhibition of growth at 2.36 µg/mL [12]: 11.3%

CC/C=C/C=O [PENTENAL]
inhibition of growth at 1.84 µg/mL [13]: 11%
inhibition of growth at 1.84 µg/mL [14]: 27.4%
inhibition of growth at 1.84 µg/mL [15]: 12.2%
inhibition of growth at 1.84 µg/mL [16]: 40.7%
inhibition of growth at 1.84 µg/mL [17]: 39.6%
inhibition of growth at 1.84 µg/mL [18]: 16.9%

CCCO [PROPANOL]
inhibition of growth at 1.76 µg/mL [19]: 0%
inhibition of growth at 1.76 µg/mL [20]: 6.1%
inhibition of growth at 1.76 µg/mL [21]: 0%
inhibition of growth at 1.76 µg/mL [22]: 0%
inhibition of growth at 1.76 µg/mL [23]: 0%
inhibition of growth at 1.76 µg/mL [24]: 2.6%

Cc1ccccc1 [TOLUENE]
inhibition of growth at 1.96 µg/mL [25]: 0%
inhibition of growth at 1.96 µg/mL [26]: 0%
inhibition of growth at 1.96 µg/mL [27]: 1.6%
inhibition of growth at 1.96 µg/mL [28]: 1.8%
inhibition of growth at 1.96 µg/mL [29]: 0%
